Measured values collected from several papers.
Each line is one published result; the experiments were not run side by side.
PIK3CA E545K: Phosphatidylinositol 4,5-bisphosphate 3-kinase catalytic subunit alpha isoform (PIK3CA, Homo sapiens, UniProt P42336, E545K)
PIK3CA: Phosphatidylinositol 4,5-bisphosphate 3-kinase catalytic subunit alpha isoform (PIK3CA, Homo sapiens, UniProt P42336)

With `C[C@H]1CC[C@H](n2c3cnccc3c3cnc(Nc4ccc5c(n4)CCN(C(=O)CO)C5)nc32)CC1` the remaining signal was 100% (PIK3CA E545K; cell-free assay; 1 µM).
The inhibition of `CO[C@@H]1[C@H](N(C)C(=O)c2ccccc2)C[C@H]2O[C@]1(C)n1c3ccccc3c3c4c(c5c6ccccc6n2c5c31)C(=O)NC4` is reported as 0% (PIK3CA E545K; enzyme activity, inhibitor; 1 µM).
`COc1ccc2[nH]c3c4[nH]c5ccc(OC)cc5c4c4c(c3c2c1)C(=O)NC4=O` has a remaining binding of 91% (PIK3CA; binding; 1 µM).
`C1=C/COCc2cc(ccc2OCCN2CCCC2)Nc2nccc(n2)-c2cccc(c2)COC/1` has a remaining binding of 60% (Phosphatidylinositol 4,5-bisphosphate 3-kinase catalytic subunit alpha isoform (PIK3CA, Homo sapiens, UniProt P42336, I800L); binding; 0.1 µM).
With `N#Cc1ccc(NC(=O)Nc2ccccc2)cc1` the remaining binding was 92% (PIK3CA; cell-free assay, competition with immobilised ligand; 25 µM).
For `C=CC(=O)N1CCC[C@@H](n2nc(-c3ccc(Oc4ccccc4)cc3)c3c(N)ncnc32)C1`, the inhibition was 28% (Phosphatidylinositol 4,5-bisphosphate 3-kinase catalytic subunit alpha isoform (PIK3CA, Homo sapiens, UniProt P42336, C420R); enzyme activity, inhibitor; 1 µM).
With `CCCCC(=O)Nc1ccc(-c2ccc3ncn(CCC)c(=O)c3c2)cn1` the remaining binding was 91% (Phosphatidylinositol 4,5-bisphosphate 3-kinase catalytic subunit alpha isoform (PIK3CA, Homo sapiens, UniProt P42336, M1043I); binding, competition with immobilised ligand; 0.5 µM).
The remaining signal of `C#Cc1cnc(Nc2ccnc(CO)c2)nc1Nc1ccccc1S(C)(=O)=NC#N` (stereo not drawn) is reported as 100% (PIK3CA; cell-free assay; 1 µM).
For `CC#CC(=O)N1CCC[C@H]1c1nc(-c2ccc(C(=O)Nc3ccccn3)cc2)c2c(N)nccn12`, the inhibition was 38% (Phosphatidylinositol 4,5-bisphosphate 3-kinase catalytic subunit alpha isoform (PIK3CA, Homo sapiens, UniProt P42336, Q546K); enzyme activity, inhibitor; 1 µM).
With `CC(C)S(=O)(=O)c1ccc2nccc(Nc3ccc4sc(C5CCCC5)nc4c3)c2c1` the activity vs control was 98.5% (Phosphatidylinositol 4,5-bisphosphate 3-kinase catalytic subunit alpha isoform, with p85 (PIK3CA, Homo sapiens, UniProt P42336); enzyme activity, inhibitor; 1 µM).
`C=CC(=O)N1CCC([C@@H]2CCNc3c(C(N)=O)c(-c4ccc(Oc5ccccc5)cc4)nn32)CC1` gave an inhibition of 12% (Phosphatidylinositol 4,5-bisphosphate 3-kinase catalytic subunit alpha isoform (PIK3CA, Homo sapiens, UniProt P42336, H1047Y); enzyme activity, inhibitor; 1 µM).
`Cc1ccc(NC(=O)c2ccnc(C(F)(F)F)c2)cc1-c1cc(OCCO)nc(N2CCOCC2)c1` has a remaining binding of 98% (Phosphatidylinositol 4,5-bisphosphate 3-kinase catalytic subunit alpha isoform (PIK3CA, Homo sapiens, UniProt P42336, H1047L); binding; 1 µM).
